Bioassay records as filed in PubChem.
ATG4B inh: ATG4B protease inhibitors, primary screen, biochemical, fluorescence, uHTS. Cysteine protease ATG4B (Homo sapiens), Q9Y4P1. ATG4B cleavage of LC3-PLA2, NBD-HPC fluorescence, 1 h. inhibition, % at 8.33 µM. 340,000 tested, 0.51% active; in the data active = inhibition above about 40%
Bfl-1 A1 inh: caspase 3/7 activation in MEF A1-2A-BIM cells, primary screen, A1 inhibitor project, cell-based, luminescence, HTS; Caspase-Glo 3/7 luminescence, 3 h; percent of clofoctol response, vehicle zero; caspase activation, % (test concentration not listed); 330,000 tested, 0.066% active;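 active = over half of replicate activation scores above 10%, or exactly half above 10 with the replicate mean above 10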
AI-2 QS modul: Vibrio harveyi AI-2 quorum sensing modulators, primary screen, JMH597 strain, luminescence/OD600 ratio; Vibrio harveyi JMH597 AI-2 luminescence/OD600 ratio, 9 h; hits give low values; strain lacks LuxN and CqsS sensors; 0 = neutral-control median; activity change, % at 7.5 µM; 300,000 tested, 0.4% active; AID 2094, 2009; in the data active = activity change below about -75%, passing the limit was not always enough;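 also: luminescence divided by OD600 gain over 9 h not by final OD600 alone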
HKDC1 inhibitor: HKDC1 hexokinase inhibitors, primary screen, biochemical, fluorescence, uHTS. Q2TB90. recombinant HKDC1, G6PDH/diaphorase resazurin coupled fluorescence. inhibition, % at 20 µM. 340,000 tested, 0.16% active;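 active = inhibition above about 35% when tested at 20 µM, limit read from the data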;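 also: plate controls were DMSO wells with enzyme for no effect and DMSO wells lacking enzyme for full effect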
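Assay system: in-house recombinant HK5 (HKDC1) enzyme. Input: HKDC1 at 5 µg/mL. Medium: Tris pH 8.0 buffer with MgCl2, Tween-20, BSA, BME. Dosing: single 20 µM dose. Schedule: 90 min reaction incubation at room temperature, dark. Signal: resazurin-to-resorufin fluorescence via G6PDH and diaphorase coupling, 525/613 nm. Controls: DMSO-enzyme wells negative, buffer-substituted wells positive.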
HDAC3 inhib: HDAC3 deacetylase inhibitors, primary screen, biochemical, fluorescence, cell-free homogeneous; Histone deacetylase 3 (Homo sapiens), O15379; recombinant HDAC3, fluorogenic peptide/trypsin coupled; inhibition, % at 8.3 µM; 320,000 tested, 0.15% active; AID 2718, 2010; in the data active = inhibition above about 26%, passing the limit was not always enough
LANA-H2B inh: blockers of LANA interaction with H2A/H2B – biochemical, FP readout, HTS, primary screen | cell-free LANA-H2A/H2B peptide, fluorescence polarization | inhibition, % (concentration not given with the values) | 320,000 tested, 0.6% active; in the data active = inhibition mostly above about 10%, no sharp cut-off; inactive = mostly below about 6.7%
Target sequence (Q9QR71 whole entry, looked up): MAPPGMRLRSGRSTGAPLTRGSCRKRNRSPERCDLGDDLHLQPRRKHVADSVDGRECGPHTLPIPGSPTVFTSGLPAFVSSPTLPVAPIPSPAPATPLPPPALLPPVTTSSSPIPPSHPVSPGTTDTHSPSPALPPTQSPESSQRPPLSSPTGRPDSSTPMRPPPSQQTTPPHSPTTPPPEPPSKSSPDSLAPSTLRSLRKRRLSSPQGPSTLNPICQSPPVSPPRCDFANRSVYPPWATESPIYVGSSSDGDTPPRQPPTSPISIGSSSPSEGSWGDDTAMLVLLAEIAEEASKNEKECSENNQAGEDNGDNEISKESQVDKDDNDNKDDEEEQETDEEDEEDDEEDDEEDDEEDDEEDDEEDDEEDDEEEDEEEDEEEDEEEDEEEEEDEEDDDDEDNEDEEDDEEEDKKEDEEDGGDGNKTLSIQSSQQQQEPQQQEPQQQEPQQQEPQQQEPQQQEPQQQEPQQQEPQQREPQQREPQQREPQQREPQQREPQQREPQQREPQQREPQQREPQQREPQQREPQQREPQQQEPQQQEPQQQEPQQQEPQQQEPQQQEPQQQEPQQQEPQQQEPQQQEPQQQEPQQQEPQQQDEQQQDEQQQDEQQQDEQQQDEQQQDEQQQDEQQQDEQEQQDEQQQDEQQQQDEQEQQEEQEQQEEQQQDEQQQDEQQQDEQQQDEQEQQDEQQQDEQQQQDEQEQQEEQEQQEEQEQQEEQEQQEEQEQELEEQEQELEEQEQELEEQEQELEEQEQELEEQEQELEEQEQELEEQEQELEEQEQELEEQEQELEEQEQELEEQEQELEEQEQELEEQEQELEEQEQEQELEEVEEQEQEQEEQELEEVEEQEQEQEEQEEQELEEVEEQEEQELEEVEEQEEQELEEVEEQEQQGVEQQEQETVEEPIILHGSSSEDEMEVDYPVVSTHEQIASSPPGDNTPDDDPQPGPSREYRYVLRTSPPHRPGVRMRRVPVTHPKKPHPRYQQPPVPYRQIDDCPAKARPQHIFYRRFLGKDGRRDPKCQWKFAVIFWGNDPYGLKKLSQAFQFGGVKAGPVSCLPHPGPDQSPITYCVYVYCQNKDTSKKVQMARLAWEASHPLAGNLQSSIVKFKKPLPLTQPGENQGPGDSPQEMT
Active calls of the source: *; ? = inconclusive; . = no result shown. This is a sample that favours compounds with a hit; in the whole collection about 1.8% have one here.

SMILES	ATG4B inh	Bfl-1 A1 inh	AI-2 QS modul	HKDC1 inhibitor	HDAC3 inhib	LANA-H2B inh
O=C(O)/C(=C\c1cccc(OCc2ccccc2)c1)c1ccc(F)cc1	5.1	-1.0	25.2	1.2	3.4	10.5*
CCS(=O)(=O)C1=NN2C(=N)/C(=C\c3ccc(OC(=O)c4ccco4)cc3)C(=O)N=C2S1	12.0	-0.5	22.5	10.5	6.5	1.4
CC(NCC(=O)Nc1ccccc1C(=O)NC1CC1)c1ccco1 (stereo not given)	2.5	.	.	0.6	.	.
CC(=O)Nc1ccc(OCC(=O)c2ccc(C)cc2C)cc1	-0.3	-0.2	11.6	-8.9	0.8	1.2
CCOc1ccc(NC(=O)N(O)C2(C#N)CCCCC2)cc1	-9.0	.	.	4.1	.	.
CN1C2CCC1CC(OC(=O)C(CO)c1ccccc1)C2 (stereo not given)	-6.7	-0.4	.	-2.2	6.9	6.8
N#Cc1ccc(-c2nc3ccc(Br)cc3c(=O)n2O)cc1	-8.3	-0.6	-110.6*	6.2	-5.6	-1.6
CCC(=O)N1CCN(c2ccc(NC(=S)NC(=O)c3cc4ccccc4o3)cc2)CC1	13.5	0.8	12.1	-2.3	0.1	93.6*
CC12CCC(=O)N1C(C(=O)NNC(=O)c1ccc(Cl)cc1)CS2 (stereo not given)	-0.4	-0.2	.	-2.8	4.5	31.6*
O=C(NCCOC(=O)c1ccc(Cl)cc1)c1cccnc1	11.3	-0.6	47.9	6.7	3.9	4.1
COCc1nnc(NC(=O)CCN2C(=O)c3ccccc3C2=O)s1	-5.6	-0.3	-31.8	-11.1	4.3	16.0*
CC1C/C(=N\NC(=O)c2ccc(NS(=O)(=O)c3ccc(Br)cc3)cc2)CC(C)(C)C1 (stereo not given)	27.9	0.5	56.6	-6.2	36.9*	-0.5
COc1cccc(OC)c1-c1nn2c(-c3cc(-c4ccccc4)n[nH]3)nnc2s1	-6.6	-0.7	28.7	43.8*	?	-5.7
COc1cc(/C=C/c2cccc[n+]2C)ccc1OCC(=O)Nc1ccccc1C	-14.5	0.2	7.0	-3.5	4.3	14.7
CC(C)c1cccc(-c2ccc3c(c2)S(=O)(=O)c2cccc(C(=O)NCc4ccccc4)c2C3=O)c1	-0.6	2.4	.	-3.2	11.3	13.7
Cc1c(-c2ccccc2)oc2c(C(=O)OCC(=O)Nc3ccc(C(N)=O)cc3)cccc2c1=O	-20.3	0.0	9.4	-2.8	-2.4	28.4*
N#Cc1ccc(S(=O)(=O)N2CCN(C(=O)c3cn(-c4ccccc4)nc3-c3cccnc3)CC2)cc1	2.2	.	.	-5.0	.	.
COc1ccc(OC)c(C2C(C(C)=O)=C(O)C(=O)N2Cc2cccnc2)c1 (stereo not given)	-11.3	5.2*	12.1	-9.5	-8.1	4.7
COc1cc(OC)cc(C(=O)N(Cc2ccco2)c2c(N)n(Cc3ccccc3)c(=O)[nH]c2=O)c1	-1.6	.	.	-1.9	.	.
CC(C)C(=O)N1CCN(c2ccc(NC(=S)NC(=O)c3cc4ccccc4o3)cc2)CC1	2.4	-0.3	14.5	-2.2	-2.0	3.5
OC(CNCc1ccccc1)COCc1ccc(Cl)cc1 (stereo not given)	-13.6	-0.4	8.8	-0.2	-4.9	2.6
COc1ccccc1C(C)NC(=O)CCC(=O)N1CCN(S(=O)(=O)c2ccc(Cl)cc2)CC1 (stereo not given)	-7.1	.	.	-3.3	.	.
CN1CCN(C2=C(Cl)C(=O)C(c3cnc(N4CCCCC4)s3)=C(Cl)C2=O)CC1	2.6	1.5	47.3	54.6*	17.1	-0.4
CCOC(=O)N/N=C(/C)c1ccc([N+](=O)[O-])o1	.	0.3	-87.6*	.	1.3	4.7
CC1=C(C)CS(=O)N(S(=O)(=O)c2ccccc2)C1 (stereo not given)	-11.0	-0.6	43.5	0.8	1.6	13.9*
Nc1ccc(-c2c3ccc(=O)cc-3oc3cc(O)ccc23)c(C(=O)O)c1	-85.0	1.1	.	-6.1	?	64.6*
CCOc1ccccc1CNC(=O)C1CCN(c2nnc(C)c3c(C)n(-c4ccc(C)cc4)nc23)CC1	0.3	1.0	3.2	1.8	1.4	-2.4
CC1=CC(C)(C)N2C(=O)C3(C(C#N)=C(N)Oc4cc(C)oc(=O)c43)c3cc(C)cc1c32 (stereo not given)	-10.8	0.6	7.5	3.0	14.1	2.2
COc1ccc(CC(=O)OCC(=O)Nc2cccc(Br)c2)cc1	-1.2	0.7	-76.1*	-7.4	-1.7	-4.7
NC(=O)c1ccc(N=Cc2ccc([N+](=O)[O-])s2)cc1	-11.5	0.0	.	14.3	8.0	16.6*
